High-throughput results (PubChem)
INS promoter act – activators of insulin promoter-driven GFP, primary screen, imaging, TRM-6 cells, eGFP reporter, cell count; hit rate 0.81% among 130,000; plate-scaled: unstimulated 0, stimulated control 100; activation, % at 2 µM;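 active = activation at 2 µM above a set limit, confirmed on inspection of the cell images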;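 note: share of cells whose green reporter signal exceeds an intensity cutoff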
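System: human fetal islet-derived TRM-6 cells with tamoxifen-inducible insulin promoter–eGFP reporter; input: seeding density of 1,000 cells per well; buffer or medium: Low-glucose (5.5 mM) medium with tamoxifen; incubation: compound exposure 48 h, 37 °C; measured by: high-content imaging of fixed cells with Hoechst nuclear stain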
The depositor's hits bear a star. Shown is part of a subset that was picked to be rich in hits.

SMILES | INS promoter act
Cc1ncoc1C(=O)Nc1nccs1 | 7.1
CNc1cncc(C(=O)O)c1 | 5.6
COc1ccc(CCNC(=O)C2CCC(=O)N2CCc2ccccc2)cc1OC (stereo unspecified) | -3.7
CCOCCC(=O)Nc1cc(Cl)ccc1OC | -3.3
COc1ccc(CNC(=O)C/C(C)=N/NC(=O)COc2ccc(C)cc2Br)cc1 | 2.6
Cc1c(C=O)c2ccccc2n1CC(=O)NCc1ccc2c(c1)OCO2 | 0.0
Cc1ccccc1CN1CCN(S(C)(=O)=O)CC1 | 443.8*
CCOC(=O)N1CCC(Nc2c(-c3ccccc3)c(=O)c2=O)CC1 | 85.9*
Cc1n[nH]c(=S)n1/N=C/c1ccc(OCc2ccc(Cl)cc2)cc1 | 0.0
O=C1CC(C(=O)Nc2cccc(F)c2)n2ncnc2N1 (stereo unspecified) | 9.1
Cc1ccc(NC(=O)C2CCCN2C(=O)Oc2ccccc2)cc1C (stereo unspecified) | 0.0
CCN(CC)CCOC(=O)c1ccc(NC(=O)c2cn(-c3ccccc3)nc2-c2cccs2)cc1 | 0.0
Cc1[nH]nc2ncc(C(=O)c3ccccc3O)cc12 | -80.0
O=C(c1ccccc1-c1ccccc1)N1CCCC1 | 520.0*
Cc1ccc(-c2c[n+](CC(=O)Nc3cc(=O)n(C)c(=O)n3C)c3n2CCC3)cc1 | 0.0
Cc1cccc(N2C(=O)NC3(CCCCC3)C2=O)c1 | 77.8*
CN1/C(=C\C(=O)Nc2ccc(Br)cc2)C(C)(C)c2ccccc21 | 0.0
CCN(CC)S(=O)(=O)c1ccc(OC)c(NC(=O)Cn2cnc3c2c(=O)n(C)c(=O)n3C)c1 | 0.0
NC(=O)C1CCN(CC(=O)NC2CCCc3ccccc32)CC1 (stereo unspecified) | -3.7
CC1CCCC(NC(=O)CCNS(=O)(=O)c2ccc(Br)cc2)C1C (stereo unspecified) | 114.3
COc1ccc(C(=O)Nc2ccc(N3CCOCC3)cc2)cc1S(=O)(=O)NC1CCCC1 | -7.1
COc1ccc(C2Nc3ccccc3C(=O)N2Cc2ccccc2)cc1CSc1ccccn1 (stereo unspecified) | 6.7
Cc1cc(Cl)cc(Cl)c1OCCOCCN(C)C | 128.6
COc1ccc(NC(=O)CSc2ccc3c4c(cccc24)C(=O)c2ccccc2-3)cc1 | 110.7
CCOC(=O)N1CCC(=NNc2ccnc3cc(Cl)ccc23)CC1 | 558.3*
SMILES | INS promoter act
CCOC(=O)c1ccc(S(=O)(=O)NNC(=O)COc2ccccc2C)cc1 | 108.8
Cc1ccc(C(=O)NCC(=O)OCC(=O)/C=C2\N(C)c3ccccc3C2(C)C)cc1C | -6.7
COc1cc2c3nnc(-c4ccccc4)c-3cn(Cc3ccccc3F)c2cc1OC | 525.0*
Cc1ccc(S(=O)(=O)c2c(C)cc(C)nc2Cl)cc1 | 3.3
COc1ccc(C(NC(=O)C(C)(C)C)NC(=O)C(C)(C)C)cc1 | 95.0*
CCC(CC)C(=O)Nc1cccc(C(=O)Nc2nccs2)c1 | 75.7*
CCN(CC)c1ccc(/C=N/NC(=O)CCC(=O)NCc2ccccc2)c(O)c1 | 183.3
COc1ccc(CNC(=O)c2ccccc2SC)cc1 | 258.8
COc1ccc(-c2sc(NC(C)=O)nc2-c2ccccc2)cc1 | -7.9
O=C(CNC(=O)c1cccc(F)c1)N/N=C/c1ccc([N+](=O)[O-])s1 | 7.1
O=C(C1CC1)N(CCN(Cc1ccccc1)C(=O)C1CC1)Cc1ccccc1 | 250.0*
N#Cc1cccc(NC(=O)CSc2ccccc2)c1 | -9.1
O=C1S/C(=C/c2ccc(N3CCOCC3)o2)C(=O)N1Cc1ccc(F)cc1 | 5.7
CCOc1ccc(OCC)c(S(=O)(=O)NCc2cccnc2)c1 | -5.4
Cc1ccc(CSCC(=O)Nc2ccc3c(c2)OCO3)cc1 | -5.6
Cc1ccc(-n2c(=O)c3ccccc3n(CC(=O)C(C)(C)C)c2=O)cc1 | -2.7
Cc1ccc(CNC(=O)C(CCC(N)=O)NC(=O)OCc2ccccc2)cc1 (stereo unspecified) | 5.3
O=C(NCc1ccccn1)C1CCN(S(=O)(=O)c2ccccc2)CC1 | 0.0
COc1cc2c(cc1NC(=O)c1cncc(Br)c1)oc1ccccc12 | 443.8*
CSc1ccccc1NC(=O)CN(c1cccc(C)c1)S(C)(=O)=O | 3.1
CC(C)(C)NC(=O)c1cnn(-c2ccccc2)c1NC(=O)c1ccccc1 | 0.0
O=C1N/C(=C/c2ccc(N3CCOCC3)cc2)C(=O)N1Cc1ccc(F)cc1 | -8.3
CCc1cccc(C)c1NC(=O)CSc1nnc(CCCOc2ccc(Cl)cc2Cl)n1C | 3.4
Nc1ccc2c3c(cccc13)C(=O)N(c1ccccc1)C2=O | 164.7
CCCCOC(C)n1cc(F)c(=O)[nH]c1=O (stereo unspecified) | 3.7
SMILES | INS promoter act
COc1ccc(-c2nc(C)c(C(C)=O)n2O)cc1[N+](=O)[O-] | 0.0
CCc1nnc(NC(=O)C2CCCN(S(=O)(=O)c3ccc(OC)cc3)C2)s1 (stereo unspecified) | 4.8
N=C1SCC(=O)N1c1ncc(Cc2cccc(Cl)c2)s1 | 408.3*
CCn1c(SCc2ccccc2)nnc1-c1cccnc1 | 0.0
COc1ccccc1N1CCN(C2CCN(C(=O)COc3cccc(C)c3)CC2)CC1 | -3.7
O=C(CCc1ccc(Oc2cc([N+](=O)[O-])cc([N+](=O)[O-])c2)cc1)NC1CCCC1 | 2.8
Cc1ccccc1Oc1cc(-n2ncc(Cl)c(Cl)c2=O)ncn1 | 270.4*
N#Cc1cccc(NC(=O)CSc2ccc3c4c(cccc24)C(=O)c2ccccc2-3)c1 | 233.3*
Cc1cc(=O)oc(C)c1C(=O)NCc1c(F)cc(F)cc1F | 136.4*
CCN(CC)C(=S)SCC(=O)c1ccc(Br)cc1 | 381.3*
COc1cccc(NC(=S)N(CCc2c(C)[nH]c3ccc(C)cc23)Cc2cccs2)c1 | -4.8
CCOC(=O)N1CCN(c2c(NCCN(C)Cc3ccccc3)c(=O)c2=O)CC1 | 0.0
Cc1cc(NC(=O)CCC(=O)N(c2ccccc2)C(C(=O)NC2CCCC2)c2cccs2)no1 (stereo unspecified) | 118.2
Cc1cccc(NC(=O)C(=O)NCc2ccc3c(c2)OCO3)c1C | -4.8
O=C(N=C1SCC(=O)N1c1ccccc1)c1ccco1 | 7.0
COc1cc(/C=C2\S/C(=N/S(=O)(=O)c3ccc(C)cc3)NC2=O)c([N+](=O)[O-])cc1OC | 453.3*
Cc1ccc(NS(=O)(=O)c2cc(OCC(N)=O)c(C)cc2Cl)cc1 | 0.0
C=CCc1ccc(OCCCCN2CC(C)CC(C)C2)c(OC)c1 (stereo unspecified) | -7.7
CCOC(=O)c1oc2ccccc2c1NC(=O)COC | 123.1
O=C(Nc1cccc(S(=O)(=O)N2CCOCC2)c1)[C@@H]1CCCN1S(=O)(=O)c1ccc(Cl)cc1 | 103.2
O=C1NCCc2cc3c(cc21)OCO3 | -95.5
CCN(Cc1ccccc1)C(=O)C1CCN(CC2CC=CCC2)CC1 (stereo unspecified) | 8.3
COc1ccc(C(=O)Nc2ccc3c4c(cccc24)CC3)cc1 | -100.0
C=CCn1c(CNC(=O)c2ccco2)nnc1SCC(=O)N1c2ccccc2Sc2ccccc21 | 103.3*
C=CCN(Cc1nc(-c2ccc(OC)c(OC)c2)oc1C)C1CCS(=O)(=O)C1 (stereo unspecified) | -7.1
S=C(Nc1ccc(Cl)c(Cl)c1)NC1CCCCC1 | 9.1
O=C(c1ccccc1NS(=O)(=O)c1cccc(C(F)(F)F)c1)N1CCc2ccccc21 | 1.3
